# Data published in ChEMBL document CHEMBL1817593, “C5'-Alkyl Substitution Effects on Digitoxigenin α-l-Glycoside Cancer Cytotoxicity” (ACS Med Chem Lett, 2011).
# Tests used:
# ACHN = assay: Cytotoxicity against human ACHN cells after 48 hrs by sulforhodamine B assay; format: functional
# SK-MEL-5 = assay: Cytotoxicity against human SK-MEL-5 cells after 48 hrs by sulforhodamine B assay; format: functional; conditions: SK-MEL-5, 48 h
# OVCAR-3 = assay: Cytotoxicity against human OVCAR3 cells after 48 hrs by sulforhodamine B assay; format: functional; conditions: OVCAR-3, 48 h
# NCI-H460 [1] = assay: Cytotoxicity against human NCI-H460 cells assessed as cell viability at 10 nM after 48 hrs by MTT assay; format: functional; conditions: NCI-H460, 48 h, read-out: Activity
# Procedure, shortened: (§1)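 Viability of NCI-H460 cells was measured by MTT (mitochondrial enzymatic activity) after 48 h exposure, within a dose series spanning 1 nM–10 μM. N = 9, analysed by two-way ANOVA.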
# A549 = assay: Cytotoxicity against human A549/ATCC cells after 48 hrs by sulforhodamine B assay; format: functional; conditions: A549, 48 h
# NCI-H460 [2] = assay: Cytotoxicity against human NCI-H460 cells assessed as cell death in serum free medium at 50 nM after 12 hrs by Hoechst 33342/propidium iodide staining based fluorescence microscopy; format: functional
# Procedure, shortened: (§2)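 NCI-H460 human lung cancer cells exposed 12 h to 10 nM–10 μM drug, including a 50 nM single-concentration test. Nuclei were stained with Hoechst 33342 and necrotic cells with propidium iodide. Apoptotic cells were scored by condensed or fragmented blue nuclei and necrotic cells by red PI staining. Total cell death (apoptosis plus necrosis) was recorded; N = 6.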
# HCC 2998 = assay: Cytotoxicity against human HCC2998 cells after 48 hrs by sulforhodamine B assay; format: functional; conditions: HCC 2998, 48 h
# MCF7 = assay: Cytotoxicity against human MCF7 cells after 48 hrs by sulforhodamine B assay; format: functional; conditions: MCF7, 48 h
# NCI-H460 [3] = assay: Cytotoxicity against human NCI-H460 cells after 48 hrs by sulforhodamine B assay; format: functional; conditions: NCI-H460, 48 h
# NCI-H460 [4] = assay: Cytotoxicity against human NCI-H460 cells assessed as cell death in serum free medium at 500 nM after 12 hrs by Hoechst 33342/propidium iodide staining based fluorescence microscopy; format: functional; procedure, shortened: as §2
# NCI/ADR-RES = assay: Cytotoxicity against human NCI/ADR-RES cells after 48 hrs by sulforhodamine B assay; format: functional
# NCI-H522 = assay: Cytotoxicity against human NCI-H522 cells after 48 hrs by sulforhodamine B assay; format: functional; conditions: NCI-H522, 48 h
# M14 = assay: Cytotoxicity against human M14 cells after 48 hrs by sulforhodamine B assay; format: functional; conditions: M14, 48 h
# Malme-3M = assay: Cytotoxicity against human MALME-3M cells after 48 hrs by sulforhodamine B assay; format: functional
# A498 = assay: Cytotoxicity against human A498 cells after 48 hrs by sulforhodamine B assay; format: functional; conditions: A498, 48 h
# SF-539 = assay: Cytotoxicity against human SF539 cells after 48 hrs by sulforhodamine B assay; format: functional; conditions: SF-539, 48 h
# T47D = assay: Cytotoxicity against human T47D cells after 48 hrs by sulforhodamine B assay; format: functional
# UO-31 = assay: Cytotoxicity against human UO31 cells after 48 hrs by sulforhodamine B assay; format: functional; conditions: UO-31, 48 h
# NCI-H460 [5] = assay: Cytotoxicity against human NCI-H460 cells assessed as cell viability at 1000 nM after 48 hrs by MTT assay; format: functional; conditions: NCI-H460, 48 h, read-out: Activity; procedure, shortened: as §1
# MDA-MB-435 = assay: Cytotoxicity against human MDA-MB-435 breast cancer cells after 48 hrs by sulforhodamine B assay; format: functional; conditions: MDA-MB-435, 48 h
# NCI-H460 [6] = assay: Cytotoxicity against human NCI-H460 cells assessed as cell death in serum free medium at 10 nM after 12 hrs by Hoechst 33342/propidium iodide staining based fluorescence microscopy; format: functional; procedure, shortened: as §2
# LOX IMVI = assay: Cytotoxicity against human LOXIMVI cells after 48 hrs by sulforhodamine B assay; format: functional
# BT-549 = assay: Cytotoxicity against human BT549 cells after 48 hrs by sulforhodamine B assay; format: functional; conditions: BT-549, 48 h
# Hs-578T = assay: Cytotoxicity against human Hs578T cells after 48 hrs by sulforhodamine B assay; format: functional
# RXF 393 = assay: Cytotoxicity against human RXF393 cells after 48 hrs by sulforhodamine B assay; format: functional; conditions: RXF 393, 48 h
# SR = assay: Cytotoxicity against human SR cells after 48 hrs by sulforhodamine B assay; format: functional
# 786-0 = assay: Cytotoxicity against human 786-0 cells after 48 hrs by sulforhodamine B assay; format: functional; conditions: 786-0, 48 h
# EKVX = assay: Cytotoxicity against human EKVX cells after 48 hrs by sulforhodamine B assay; format: functional
# NCI-H322M = assay: Cytotoxicity against human NCI-H322M cells after 48 hrs by sulforhodamine B assay; format: functional
# NCI-H460 [7] = assay: Induction of apoptosis in human NCI-H460 cells in serum free medium after 12 hrs by Hoechst 33342/propidium iodide staining based fluorescence microscopy; format: functional, cell-based; conditions: for IC50: NCI-H460, 12 h
# Procedure, shortened: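 NCI-H460 cells treated for 12 h at 10 nM to 10 μM. Total cell death (apoptosis plus necrosis) scored by Hoechst 33342/propidium iodide staining, with N = 6 and two-way ANOVA. IC50 obtained by nonlinear regression. Table values are the mean of three independent experiments with duplicate determinations.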
# NCI-H226 = assay: Cytotoxicity against human NCI-H226 cells after 48 hrs by sulforhodamine B assay; format: functional; conditions: NCI-H226, 48 h
# KM12 = assay: Cytotoxicity against human KM12 cells after 48 hrs by sulforhodamine B assay; format: functional; conditions: KM12, 48 h
# NCI-H460 [8] = assay: Cytotoxicity against human NCI-H460 cells assessed as cell death in serum free medium at 75 nM after 12 hrs by Hoechst 33342/propidium iodide staining based fluorescence microscopy; format: functional; procedure, shortened: as §2
# NCI-H460 [9] = assay: Cytotoxicity against human NCI-H460 cells assessed as cell death in serum free medium at 250 nM after 12 hrs by Hoechst 33342/propidium iodide staining based fluorescence microscopy; format: functional; procedure, shortened: as §2
# NCI-H460 [10] = assay: Growth inhibition of human NCI-H460 cells after 48 hrs by MTT assay; format: functional
# Procedure, shortened: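 NCI-H460 viability measured by MTT (mitochondrial enzymatic activity) after 48 h exposure at 1 nM to 10 μM. GI50 derived from dose-response curves, with N = 9 and two-way ANOVA. Values are the mean of three independent experiments with duplicate determinations.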
# SK-OV-3 = assay: Cytotoxicity against human SKOV3 cells after 48 hrs by sulforhodamine B assay; format: functional; conditions: SK-OV-3, 48 h
# HT-29 = assay: Cytotoxicity against human HT-29 cells after 48 hrs by sulforhodamine B assay; format: functional; conditions: HT-29, 48 h
# OVCAR-5 = assay: Cytotoxicity against human OVCAR5 cells after 48 hrs by sulforhodamine B assay; format: functional; conditions: OVCAR-5, 48 h
# NCI-H460 [11] = assay: Cytotoxicity against human NCI-H460 cells assessed as cell viability at 100 nM after 48 hrs by MTT assay; format: functional; conditions: NCI-H460, 48 h, read-out: Activity; procedure, shortened: as §1
# NCI-H460 [12] = assay: Cytotoxicity against human NCI-H460 cells assessed as cell viability after 48 hrs by MTT assay; format: functional; conditions: NCI-H460, 48 h
# Procedure, shortened: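 NCI-H460 cells were exposed to drug for 48 h, and viability was read by MTT as mitochondrial enzymatic activity. GI50 was derived from dose-response curves (1 nM–10 μM). Values are from three independent experiments with duplicate determinations, given with standard error of the mean.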
# K562 = assay: Cytotoxicity against human K562 cells after 48 hrs by sulforhodamine B assay; format: functional; conditions: K562, 48 h
compound,measurement,setting,value
CC(C)C[C@@H]1O[C@@H](O[C@H]2CC[C@@]3(C)[C@H](CC[C@@H]4[C@@H]3CC[C@]3(C)[C@@H](C5=CC(=O)OC5)CC[C@]43O)C2)CC[C@H]1O,GI50,ACHN,12.2 nM
same,GI50,SK-MEL-5,27.7 nM
same,GI50,OVCAR-3,23.5 nM
same,viability at 0.01 µM,NCI-H460 [1],49.2%
same,GI50,A549,13.4 nM
same,Activity,NCI-H460 [2],13.06%
same,GI50,HCC 2998,204 nM
same,GI50,MCF7,52.8 nM
same,GI50,NCI-H460 [3],20.9 nM
same,Activity,NCI-H460 [4],62.18%
same,GI50,NCI/ADR-RES,26.9 nM
same,GI50,NCI-H522,23.6 nM
same,GI50,M14,67.2 nM
same,GI50,Malme-3M,25.7 nM
same,GI50,A498,27 nM
same,GI50,SF-539,23.8 nM
same,GI50,T47D,36.2 nM
same,GI50,UO-31,27.7 nM
same,viability at 1 µM,NCI-H460 [5],3.64%
same,GI50,MDA-MB-435,149 nM
same,Activity,NCI-H460 [6],10.03%
same,GI50,LOX IMVI,27.2 nM
same,GI50,BT-549,22.5 nM
same,GI50,Hs-578T,7.5 nM
same,GI50,RXF 393,18.6 nM
same,GI50,SR,23 nM
same,GI50,786-0,23.3 nM
same,GI50,EKVX,31.7 nM
same,GI50,NCI-H322M,42.5 nM
same,Activity,NCI-H460 [7],Dose-dependent effect
same,IC50,NCI-H460 [7],458 nM
same,GI50,NCI-H226,95.9 nM
same,GI50,KM12,55.9 nM
same,Activity,NCI-H460 [8],15%
same,Activity,NCI-H460 [9],21.86%
same,GI50,NCI-H460 [10],Dose-dependent effect
same,GI50,"NCI-H460 [10]; NCI-H460, 48 h",8 nM
same,GI50,SK-OV-3,43.1 nM
same,GI50,HT-29,31.5 nM
same,GI50,OVCAR-5,113 nM
same,viability at 0.1 µM,NCI-H460 [11],18.5%
same,GI50,NCI-H460 [12],8.27 nM
same,GI50,K562,26.9 nM
CC(C)[C@@H]1O[C@@H](O[C@H]2CC[C@@]3(C)[C@H](CC[C@@H]4[C@@H]3CC[C@]3(C)[C@@H](C5=CC(=O)OC5)CC[C@]43O)C2)CC[C@H]1O,GI50,ACHN,17 nM
same,GI50,SK-MEL-5,22.6 nM
same,GI50,OVCAR-3,26 nM
same,viability at 0.01 µM,NCI-H460 [1],50.7%
same,GI50,A549,17.7 nM
same,Activity,NCI-H460 [2],14.48%
same,GI50,HCC 2998,243 nM
same,GI50,MCF7,161 nM
same,GI50,NCI-H460 [3],21.7 nM
same,Activity,NCI-H460 [4],50.85%
same,GI50,NCI/ADR-RES,31.5 nM
same,GI50,NCI-H522,26 nM
same,GI50,M14,93.4 nM
same,GI50,Malme-3M,63.6 nM
same,GI50,A498,90.1 nM
same,GI50,SF-539,27.6 nM
same,GI50,T47D,95.9 nM
same,GI50,UO-31,23.4 nM
same,viability at 1 µM,NCI-H460 [5],5.21%
same,GI50,MDA-MB-435,150 nM
same,Activity,NCI-H460 [6],9.96%
same,GI50,LOX IMVI,26.9 nM
same,GI50,BT-549,20.7 nM
same,GI50,Hs-578T,13.6 nM
same,GI50,RXF 393,14 nM
same,GI50,SR,37.2 nM
same,GI50,786-0,26.8 nM
same,GI50,EKVX,31.9 nM
same,GI50,NCI-H322M,77.4 nM
same,Activity,NCI-H460 [7],Dose-dependent effect
same,IC50,NCI-H460 [7],533 nM
same,GI50,NCI-H226,119 nM
same,GI50,KM12,152 nM
same,Activity,NCI-H460 [8],16.05%
same,Activity,NCI-H460 [9],22.73%
same,GI50,NCI-H460 [10],Dose-dependent effect
same,GI50,"NCI-H460 [10]; NCI-H460, 48 h",8 nM
same,GI50,SK-OV-3,118 nM
same,GI50,HT-29,41.9 nM
same,GI50,OVCAR-5,107 nM
same,viability at 0.1 µM,NCI-H460 [11],12.4%
same,GI50,NCI-H460 [12],7.66 nM
same,GI50,K562,47 nM
